In article PMC7141570 (Febs Letters, 2000):
pKi: −log10 of the molar value. “And” between values parts separate entries of the source, which are not always exact repeats. Equal entries are not always repeated. “Also recorded” adds a separate entry of the source.

Key:
[1] = target: T1, APN in rat brain membranes (Rattus norvegicus, UniProt P15684); assay: Competition with [125I]RB 129 binding on rat brain membranes; settings: for inhibition of specific [125I]RB 129 binding (qualitative): rat brain membranes
T1 sequence (P15684 1-965): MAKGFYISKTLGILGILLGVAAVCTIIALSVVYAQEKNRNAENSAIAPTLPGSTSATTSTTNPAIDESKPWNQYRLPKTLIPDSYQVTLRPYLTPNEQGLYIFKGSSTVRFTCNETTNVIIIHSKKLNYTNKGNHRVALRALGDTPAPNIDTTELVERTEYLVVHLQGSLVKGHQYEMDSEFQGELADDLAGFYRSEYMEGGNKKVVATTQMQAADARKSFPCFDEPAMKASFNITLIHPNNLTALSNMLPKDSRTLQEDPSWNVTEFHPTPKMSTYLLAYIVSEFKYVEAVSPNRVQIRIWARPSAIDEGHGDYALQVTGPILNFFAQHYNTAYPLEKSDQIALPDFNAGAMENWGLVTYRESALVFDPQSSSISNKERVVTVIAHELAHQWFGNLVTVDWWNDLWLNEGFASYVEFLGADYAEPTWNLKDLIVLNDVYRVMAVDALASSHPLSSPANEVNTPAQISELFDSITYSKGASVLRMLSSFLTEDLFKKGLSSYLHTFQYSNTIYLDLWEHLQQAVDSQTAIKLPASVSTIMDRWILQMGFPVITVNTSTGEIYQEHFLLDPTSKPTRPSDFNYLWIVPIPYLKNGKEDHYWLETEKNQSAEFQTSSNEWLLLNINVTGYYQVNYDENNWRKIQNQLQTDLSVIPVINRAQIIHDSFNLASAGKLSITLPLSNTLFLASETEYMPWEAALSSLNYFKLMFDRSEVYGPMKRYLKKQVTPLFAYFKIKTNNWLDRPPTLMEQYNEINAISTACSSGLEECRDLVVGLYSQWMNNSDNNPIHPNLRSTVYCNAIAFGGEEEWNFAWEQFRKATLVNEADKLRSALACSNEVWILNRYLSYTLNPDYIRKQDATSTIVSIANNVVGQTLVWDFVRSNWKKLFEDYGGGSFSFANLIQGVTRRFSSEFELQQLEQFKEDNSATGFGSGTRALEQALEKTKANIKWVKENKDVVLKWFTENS

pure porcine APN = settings: read-out: K i in enzymatic studies; cited from earlier work
recombinant pig APN [2] = target: T2, recombinant pig APN (Sus scrofa, UniProt P15145); assay type: binding; settings: transfected COS-7 cell membranes
T2 sequence (P15145 1-963): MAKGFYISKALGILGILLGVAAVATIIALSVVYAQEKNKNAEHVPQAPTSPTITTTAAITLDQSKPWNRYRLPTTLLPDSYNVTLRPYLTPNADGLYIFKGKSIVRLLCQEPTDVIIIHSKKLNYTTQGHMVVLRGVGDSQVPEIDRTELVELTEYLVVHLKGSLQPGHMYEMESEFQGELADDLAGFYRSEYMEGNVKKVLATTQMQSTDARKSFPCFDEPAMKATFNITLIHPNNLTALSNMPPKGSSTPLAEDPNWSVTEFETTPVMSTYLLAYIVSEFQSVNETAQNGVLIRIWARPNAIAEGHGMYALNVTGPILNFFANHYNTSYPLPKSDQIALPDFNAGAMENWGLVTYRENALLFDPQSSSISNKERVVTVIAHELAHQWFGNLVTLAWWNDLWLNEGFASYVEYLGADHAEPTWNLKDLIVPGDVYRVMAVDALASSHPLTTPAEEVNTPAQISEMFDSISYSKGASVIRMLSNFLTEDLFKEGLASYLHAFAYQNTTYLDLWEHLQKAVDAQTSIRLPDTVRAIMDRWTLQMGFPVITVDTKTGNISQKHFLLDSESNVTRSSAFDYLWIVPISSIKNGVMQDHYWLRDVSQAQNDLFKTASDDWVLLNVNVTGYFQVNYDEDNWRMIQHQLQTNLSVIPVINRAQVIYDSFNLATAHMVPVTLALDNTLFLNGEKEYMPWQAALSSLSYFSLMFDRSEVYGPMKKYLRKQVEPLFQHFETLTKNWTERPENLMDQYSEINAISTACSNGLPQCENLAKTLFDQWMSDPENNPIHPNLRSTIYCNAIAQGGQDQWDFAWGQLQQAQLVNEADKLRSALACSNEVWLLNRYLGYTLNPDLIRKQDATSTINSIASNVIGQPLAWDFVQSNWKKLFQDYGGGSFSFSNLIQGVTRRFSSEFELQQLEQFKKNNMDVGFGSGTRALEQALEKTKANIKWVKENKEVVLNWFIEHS

NEP = settings: read-out: K i for NEP; enzymatic assay; cited from earlier work
[3] = target: T1, APN in rat brain membranes; assay: [125I]RB 129 kinetic and saturation binding to rat brain membranes
In short: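 Rat brain minus cerebellum homogenised in 50 mM Tris–HCl pH 7.4, spun at 1000×g then 100 000×g; pellet resuspended in buffer with 0.02% bacitracin, 0.4–0.6 mg protein/ml. Incubations at 35°C with thiorphan. Kinetics used 100 pM [125I]RB 129, with dissociation started by 1 μM unlabeled RB 129 after 120 min. Saturation ran 0.075–8 nM for 80 min. Nonspecific binding defined with 1 μM RB 129; bound ligand collected on GF/B filters.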

recombinant pig APN [4] = target: T2, recombinant pig APN; assay type: binding
In short: (§1)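 Pig APN cDNA, wild-type or E350A, in pcDNA3 was electroporated (50 μg per 10×10^6 cells) into COS-7 cells grown in DMEM with 10% FCS, then kept 48 h at 37°C. Membranes (100 000×g) were resuspended in 50 mM Tris–HCl pH 7.4 with 0.02% bacitracin, 50–100 μg protein/tube. Saturation used 0.075–8 nM [125I]RB 129 for 80 min at 35°C with thiorphan, 1 μM RB 129 for nonspecific binding, GF/B filtration and Scatchard analysis.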

APN mutant E^350A = target: T3, APN mutant E^350A (Sus scrofa, UniProt P15145, E350A); assay: [125I]RB 129 binding to mutated APN expressed in COS-7 cells; design: species or system pig; settings: E^350A mutated APN in COS-7 cells
T3 sequence (P15145 2-963 E350A): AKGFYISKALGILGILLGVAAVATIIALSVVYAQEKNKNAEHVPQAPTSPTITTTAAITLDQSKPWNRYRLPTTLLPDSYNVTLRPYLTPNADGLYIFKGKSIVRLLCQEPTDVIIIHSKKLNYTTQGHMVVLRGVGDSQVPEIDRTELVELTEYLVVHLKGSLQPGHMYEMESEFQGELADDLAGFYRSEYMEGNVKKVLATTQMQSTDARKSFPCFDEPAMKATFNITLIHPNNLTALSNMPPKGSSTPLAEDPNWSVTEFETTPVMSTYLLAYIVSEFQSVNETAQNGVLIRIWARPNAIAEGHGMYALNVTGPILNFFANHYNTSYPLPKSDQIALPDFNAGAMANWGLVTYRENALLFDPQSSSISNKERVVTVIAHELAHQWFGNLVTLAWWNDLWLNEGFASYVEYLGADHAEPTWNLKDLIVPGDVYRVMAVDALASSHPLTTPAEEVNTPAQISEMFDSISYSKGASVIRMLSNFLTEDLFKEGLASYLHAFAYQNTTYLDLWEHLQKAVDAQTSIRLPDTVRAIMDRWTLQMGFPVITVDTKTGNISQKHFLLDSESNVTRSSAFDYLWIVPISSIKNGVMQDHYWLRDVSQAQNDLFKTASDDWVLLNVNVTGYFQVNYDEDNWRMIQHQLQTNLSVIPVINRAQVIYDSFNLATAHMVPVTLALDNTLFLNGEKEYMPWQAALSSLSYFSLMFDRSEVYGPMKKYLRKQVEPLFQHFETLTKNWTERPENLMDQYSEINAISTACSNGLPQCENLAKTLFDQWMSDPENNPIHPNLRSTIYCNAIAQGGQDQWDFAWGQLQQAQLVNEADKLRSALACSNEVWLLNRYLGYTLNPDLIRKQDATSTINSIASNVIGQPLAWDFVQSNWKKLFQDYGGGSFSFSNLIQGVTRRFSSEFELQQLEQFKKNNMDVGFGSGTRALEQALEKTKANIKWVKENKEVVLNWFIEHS
In short: as §1

NC(CS)Cc1ccccc1 (stereo not shown) [Phe‐thiol]
inhibition of specific [125I]RB 129 binding (qualitative) [1]: concentration‐dependent inhibition | pKi (pure porcine APN): 7.92

O=C(CC(Cc1ccccc1)C(=O)N[C@@H](Cc1ccccc1)C(=O)O)NO (stereo partly shown) [RB 38A]
fold lower affinity in rat brain binding versus enzymatic assay ([1]; rat brain membrane K i vs enzymatic K i on porcine APN): more than 10 fold | inhibition of specific [125I]RB 129 binding (qualitative) [1]: concentration‐dependent inhibition | inhibition of specific [125I]RB 129 binding (qualitative) (recombinant pig APN [2]): concentration‐dependent inhibition | pKi (pure porcine APN): 6.92

C[C@H](N)P(=O)(O)C[C@@H](Cc1ccccc1)C(=O)N[C@@H](Cc1ccc(O)c(I)c1)C(=O)O [RB 129, 2(S)‐benzyl‐3‐[hydroxy(1′(R)‐aminoethyl)phosphinyl]propanoyl‐L‐3‐iodotyrosine]
inhibition of specific [125I]RB 129 binding (qualitative) [1]: concentration‐dependent inhibition | inhibition of specific [125I]RB 129 binding (qualitative) (recombinant pig APN [2]): concentration‐dependent inhibition | pKi (NEP): 7.63

C[C@H](N)P(=O)(O)C[C@@H](Cc1ccccc1)C(=O)N[C@@H](Cc1ccc(O)c([125I])c1)C(=O)O [[^125I]RB 129, 2(S)‐benzyl‐3‐[hydroxy(1′(R)‐aminoethyl)phosphinyl]propanoyl‐L‐3‐[^125I]iodotyrosine]
association rate constant, k +1 ([3]; 100 pM ligand, 35°C, rat brain membranes): 1.58e+06 M⁻¹ s⁻¹ | incubation time to reach binding equilibrium ([3]; 100 pM, 35°C): 80 min | specific binding at routine protein concentration ([3]; 0.4–0.6 mg/ml rat brain membrane protein): 80–98% | dissociation rate constant (k −1) ([3]; dissociation initiated with 1 μM unlabeled RB 129, 35°C): 0.022 min⁻¹ | specific binding at the K d value ([3]; rat brain homogenates): 95% | maximal capacity of binding sites (B max) ([3]; saturation, rat brain homogenates): 722±88 fmol/mg of protein and 722 fmol/mg of protein | specific binding at routine protein concentration (recombinant pig APN [4]; 50–100 μg/ml recombinant APN protein): 80–98% | specific binding at the K d value (recombinant pig APN [4]; recombinant APN in COS-7 cells): ~92% | maximal capacity of binding sites (B max) (recombinant pig APN [4]; recombinant APN wild-type in COS-7 cells): 650±67 fmol/mg of protein | specific binding on mutated APN (APN mutant E^350A): No specific binding; also recorded: non‐measurable specific binding
